The values below come from publication PMC8370032 (Bioorganic & medicinal chemistry, 2021).

Series [1] deals with myeloma cells. Conditions: cited from earlier work.
The test system of series [2] is RPMI-8226 cells. The series is described as follows: MTT assay. Format: cell-based, human. As to conditions: RPMI-8226, 48 hours. A general note: Formazan colour is commonly taken as a measure of viable cells.
In series [3] the test system is RPMI-8226 cells. Format: cell-based, human. An outline of the steps:
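RPMI-8226 myeloma cells were exposed to a range of test-compound concentrations for 48 h, with lovastatin 10 μM as positive control. Lysates were immunoblotted for unmodified Rap1a (antibody detects only unmodified protein), H-Ras and β-tubulin (loading), and the same lysates were used for a lambda light chain ELISA (% of untreated control; mean ± SD, n=3; two-tailed t-test, p<0.05). LEC is the lowest concentration giving a visible unmodified Rap1a band plus a significant light chain rise.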

In the case of `CC(C)=CCC/C(C)=C/Cn1cc(CC(C)(P(=O)([O-])[O-])P(=O)([O-])[O-])nn1.[Na+].[Na+].[Na+].[Na+]` [Compound 3], the “increase in potency in cellular assays compared to the parent compound 1” value in series [1] is 5 fold.
Take `CCC(Cc1cn(C/C=C(\C)CCC=C(C)C)nn1)(P(=O)([O-])[O-])P(=O)([O-])[O-].[Na+].[Na+].[Na+].[Na+]` [Compound 4]: the “decrease in potency in cellular assays (relative to 1)” value in series [1] is listed as “five-fold”.
For `CC(C)=CCC/C(C)=C/Cn1cc(CC(F)(P(=O)([O-])[O-])P(=O)([O-])[O-])nn1.[Na+].[Na+].[Na+].[Na+]` [Compound 7, (2-[1-(3,7-Dimethyl-octa-2,6-dienyl)-1H-[1,2,3]triazol-4-yl]-1-fluoro-1-phosphono-ethyl)-phosphonic acid], in series [2], the “cytotoxicity in MTT assay” value is “induced cytotoxicity”.
Consider `C=C(Cc1cn(C/C=C(\C)CCC=C(C)C)nn1)P(=O)([O-])[O-].[Na+].[Na+]` [Compound 11], for which the “cytotoxicity in MTT assay” value in series [2] was “neither of the monophosphonates (11, 27), induced cytotoxicity”.
On to `CC(C)=CCC/C(C)=C/Cn1cc(CC(CN)(P(=O)([O-])[O-])P(=O)([O-])[O-])nn1.[Na+].[Na+].[Na+].[Na+]` [Compound 17], for which, in series [2], the “cytotoxicity in MTT assay” value was “induced cytotoxicity”.
Take `CC(C)=CCC/C(C)=C/Cn1cc(CCP(=O)([O-])[O-])nn1.[Na+].[Na+]` [Compound 27]: in series [2], the “cytotoxicity in MTT assay” value is recorded as “neither of the monophosphonates (11, 27), induced cytotoxicity”.
For `CC(C)=CCC/C(C)=C/Cn1cc(C=C(P(=O)([O-])[O-])P(=O)([O-])[O-])nn1.[Na+].[Na+].[Na+].[Na+]` [Compound 29, Disodium [1-[bis(sodiooxy)phosphoryl]-2-[1-[3,7-dimethylocta-2,6-dien-1-yl]-1H-1,2,3-triazol-4-yl]ethenyl]phosphonate], the “potency in cellular assays relative to cyclopropyl derivative 31” value in series [3] is “two-fold more potent”. In series [2], the “cytotoxicity in MTT assay” value is “induced cytotoxicity”.
As to `CC(C)=CCC/C(C)=C/Cn1cc(CC(O)(P(=O)([O-])[O-])P(=O)([O-])[O-])nn1.[Na+].[Na+].[Na+].[Na+]` [Compound 37], in series [2], the “cytotoxicity in MTT assay” value is “induced cytotoxicity”.
